According to ChEMBL document CHEMBL6071149, “Synthesis and photo-induced anticancer activity of new 2-phenylethenyl-1H-benzo[e]indole dyes” (Eur J Med Chem, 2024):
Active and inactive are the calls of the source.

Legend:
ARN-8 cell [1] = assay: Induction of oxidative stress in human ARN-8 cells-derived from human A375 cells assessed as increase in HO-1 level upto 4 uM under dark condition by immunoblot analysis; format: functional, cell-based
G-361 = assay: Induction of apoptosis in human G361 cells assessed as decrease in Mcl-1 level upto 4 uM pretreated for 4 hrs followed by light irradiation of 10 J/cm2 at 414 nm measured after 20 hrs by Western blot analysis; format: functional, cell-based; settings: time 24.0 hrs
Procedure, shortened: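 Compound exposure 4 h, then 414 nm irradiation, then 20 h further incubation. Lysates made in RIPA buffer, separated by SDS-PAGE and blotted to nitrocellulose. Primary antibodies in TBS with 4 % BSA and 0.1 % Tween 20, incubated overnight. Peroxidase secondary antibody with chemiluminescent detection. GAPDH served as loading control.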

ARN-8 cell [2] = assay: Downregulation of p53 level in human ARN-8 cells-derived from human A375 cells at higher concentration pretreated for 4 hrs followed by light irradiation of 10 J/cm2 at 414 nm measured after 20 hrs by fluorescence based assay; format: functional; settings: time 24.0 hrs

Measured: Activity

COc1ccc(/C=C/C2=Nc3ccc4ccccc4c3C2(C)C)cc1[N+](=O)[O-]
active: all assays above
